We go through eight molecules from ChEMBL document CHEMBL1944546, “Structure-activity relationships of novel alkylides: 3-O-arylalkyl clarithromycin derivatives with improved antibacterial activities” (2012).

Experiment [1] concerns Staphylococcus aureus. Description: Antibacterial activity against erythromycin-susceptible Staphylococcus aureus ATCC 29213 by broth microdilution method. It counts as functional. The essentials: (§1)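 MIC read by broth microdilution following CLSI (2010) guidance. The clinical isolates were identified by 16S rDNA sequencing and labelled by genotype and phenotype. S. aureus ATCC 29213 and S. pneumoniae ATCC 49619 were the control strains. Azithromycin, clarithromycin and 3-OH-clarithromycin were run as reference compounds.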
In general terms: Dilution methods test growth across graded concentrations, often in twofold steps.

Experiment [2] deals with Streptococcus pneumoniae. As to the kind of experiment: Antibacterial activity against erythromycin-susceptible Streptococcus pneumoniae ATCC 49619 by broth microdilution method. It counts as functional. The method, boiled down:
as §1

Experiment [3] deals with Streptococcus pneumoniae. Description: Antibacterial activity against penicillin-, constitutive MLS-resistant Streptococcus pneumoniae PU 11 by broth microdilution method. It counts as functional. The essentials: (§2)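 MIC by broth microdilution following CLSI (2010) recommendations, using clinical isolates identified by 16S rDNA sequencing and labelled by genotype and phenotype. S. aureus ATCC 29213 and S. pneumoniae ATCC 49619 were run as control strains, and azithromycin, clarithromycin and 3-OH-clarithromycin were tested as reference agents.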

Experiment [4] concerns Streptococcus pneumoniae. Description: Antibacterial activity against penicillin-susceptible, constitutive MLS-resistant Streptococcus pneumoniae PU 27 by broth microdilution method. It counts as functional. The method, boiled down:
as §2

The test system of experiment [5] is Streptococcus pneumoniae. As to the kind of experiment: Antibacterial activity against efflux,penicillin-susceptible Streptococcus pneumoniae PU 09 by broth microdilution method. It counts as functional. The method, boiled down: as §1
Experiment [6] relates to Staphylococcus haemolyticus. As to the kind of experiment: Antibacterial activity against methicillin-resistant, coagulase-negative, constitutive MLS-resistant Staphylococcus haemolyticus PU 19 by broth microdilution method. The experiment is classed as functional. The method, boiled down: as §2
In experiment [7] the test system is Staphylococcus aureus. Description: Antibacterial activity against methicillin-, inducible MLS-resistant Staphylococcus aureus PU 32 by broth microdilution method.

Values after ≈ are worked out from the molar mass of the structure shown.

As usually defined, the MIC is the smallest concentration in the dilution series that meets the test's criterion for growth inhibition. Lower therefore signals a more susceptible organism. Take `CC[C@H]1OC(=O)[C@H](C)[C@@H](O/C=C\Cc2cncnc2)[C@H](C)[C@@H](O[C@@H]2O[C@H](C)C[C@H](N(C)C)[C@H]2O)[C@](C)(OC)C[C@@H](C)/C(=N\OCc2ccccc2)[C@H](C)[C@H]2OC(=O)O[C@@]21C`: the MIC in experiment [1] turned out to be 2 µg/mL (≈ 2.38 µM); in experiment [2] it was 0.25 µg/mL (≈ 0.298 µM); in experiment [3] it was 32 µg/mL (≈ 38.1 µM); in experiment [4], 16 µg/mL (≈ 19.1 µM); in experiment [5], 1 µg/mL (≈ 1.19 µM); in experiment [6], 64 µg/mL (≈ 76.3 µM). The molecule further showed an MIC in experiment [7] of 1 µg/mL (≈ 1.19 µM).

`CC[C@H]1OC(=O)[C@H](C)[C@@H](O/C=C\Cc2cncnc2)[C@H](C)[C@@H](O[C@@H]2O[C@H](C)C[C@H](N(C)C)[C@H]2O)[C@](C)(OC)C[C@@H](C)/C(=N\O)[C@H](C)[C@@H](O)[C@]1(C)O`: the MIC in experiment [1] was 0.064 µg/mL (≈ 0.0885 µM); in experiment [2] it was 0.064 µg/mL (≈ 0.0885 µM); in experiment [3] it was 128 µg/mL (≈ 177 µM); in experiment [4], 16 µg/mL (≈ 22.1 µM); in experiment [5] it was 0.25 µg/mL (≈ 0.346 µM); in experiment [6] it was above 256 µg/mL. This molecule had an MIC in experiment [7] of 0.064 µg/mL (≈ 0.0885 µM).

`C=CCO[C@H]1[C@H](C)[C@@H](O[C@@H]2O[C@H](C)C[C@H](N(C)C)[C@H]2O)[C@](C)(OC)C[C@@H](C)/C(=N\O)[C@H](C)[C@@H](O)[C@](C)(O)[C@@H](CC)OC(=O)[C@@H]1C`: the MIC in experiment [1] was 256 µg/mL (≈ 397 µM); in experiment [2], 16 µg/mL (≈ 24.8 µM); in experiment [3], above 256 µg/mL; in experiment [4], 128 µg/mL (≈ 198 µM); in experiment [5], 32 µg/mL (≈ 49.6 µM); in experiment [6] it was above 256 µg/mL. The molecule further yielded an MIC in experiment [7] of 128 µg/mL (≈ 198 µM).

With `CC[C@H]1OC(=O)[C@H](C)[C@@H](O)[C@H](C)[C@@H](O[C@@H]2O[C@H](C)C[C@H](N(C)C)[C@H]2O)[C@](C)(OC)C[C@@H](C)C(=O)[C@H](C)[C@@H](O)[C@]1(C)O`, the MIC in experiment [1] was above 256 µg/mL; in experiment [2] it was 64 µg/mL (≈ 109 µM); in experiment [3], above 256 µg/mL; in experiment [4] it was 128 µg/mL (≈ 217 µM); in experiment [5] it was 128 µg/mL (≈ 217 µM); in experiment [6], above 256 µg/mL. In experiment [7], this molecule had a minimum inhibitory concentration (MIC) above 256 µg/mL.

For `CC[C@H]1OC(=O)[C@H](C)[C@@H](O/C=C\Cc2cncnc2)[C@H](C)[C@@H](O[C@@H]2O[C@H](C)C[C@H](N(C)C)[C@H]2O)[C@](C)(OC)C[C@@H](C)/C(=N\OCc2ccccc2Cl)[C@H](C)[C@H]2OC(=O)O[C@@]21C`, the MIC in experiment [1] was determined as 8 µg/mL (≈ 9.16 µM); in experiment [2] it was 0.25 µg/mL (≈ 0.286 µM); in experiment [3], 32 µg/mL (≈ 36.6 µM); in experiment [6], 64 µg/mL (≈ 73.3 µM); in experiment [7], 32 µg/mL (≈ 36.6 µM).

As for `CC[C@H]1OC(=O)[C@H](C)[C@@H](OCC#Cc2cccnc2)[C@H](C)[C@@H](O[C@@H]2O[C@H](C)C[C@H](N(C)C)[C@H]2O)[C@](C)(OC)C[C@@H](C)/C(=N\OCc2ccccc2Cl)[C@H](C)[C@H]2OC(=O)O[C@@]21C`, the MIC came to 64 µg/mL (≈ 73.5 µM) in experiment [1]; 16 µg/mL (≈ 18.4 µM) in experiment [2]; 32 µg/mL (≈ 36.8 µM) in experiment [3]; 64 µg/mL (≈ 73.5 µM) in experiment [6]; 64 µg/mL (≈ 73.5 µM) in experiment [7].

With `CC[C@H]1OC(=O)[C@H](C)[C@@H](OCC#Cc2cncnc2)[C@H](C)[C@@H](O[C@@H]2O[C@H](C)C[C@H](N(C)C)[C@H]2O)[C@](C)(OC)C[C@@H](C)/C(=N\OCc2ccccc2Cl)[C@H](C)[C@H]2OC(=O)O[C@@]21C`, the MIC in experiment [1] is 32 µg/mL (≈ 36.7 µM); in experiment [2] it was 16 µg/mL (≈ 18.4 µM); in experiment [3] it was 32 µg/mL (≈ 36.7 µM); in experiment [6], 32 µg/mL (≈ 36.7 µM); in experiment [7], 32 µg/mL (≈ 36.7 µM).

Regarding `CC[C@H]1OC(=O)[C@H](C)[C@@H](OC/C=C/c2cncnc2)[C@H](C)[C@@H](O[C@@H]2O[C@H](C)C[C@H](N(C)C)[C@H]2O)[C@](C)(OC)C[C@@H](C)/C(=N\OCc2ccccc2Cl)[C@H](C)[C@H]2OC(=O)O[C@@]21C`, the MIC in experiment [1] amounted to 64 µg/mL (≈ 73.3 µM); in experiment [2], 4 µg/mL (≈ 4.58 µM); in experiment [3], 32 µg/mL (≈ 36.6 µM); in experiment [6] it was 64 µg/mL (≈ 73.3 µM); in experiment [7], 64 µg/mL (≈ 73.3 µM).
